The text below walks through data of ChEMBL document CHEMBL5113430, “Evaluation of chromane derivatives: Promising privileged scaffolds for lead discovery within Alzheimer's disease” (Bioorg Med Chem, 2022).

Data set [1] has as its target T1, Acetylcholinesterase (Electrophorus electricus, UniProt O42275). The data set is described as follows: Inhibition of electric eel AChE using […] as a substrate and measured for 125 sec by DTNB based Ellman's method.
In data set [2] the target is T2, Amine oxidase [flavin-containing] A (Homo sapiens, UniProt P21397).
T2 sequence (P21397 whole entry): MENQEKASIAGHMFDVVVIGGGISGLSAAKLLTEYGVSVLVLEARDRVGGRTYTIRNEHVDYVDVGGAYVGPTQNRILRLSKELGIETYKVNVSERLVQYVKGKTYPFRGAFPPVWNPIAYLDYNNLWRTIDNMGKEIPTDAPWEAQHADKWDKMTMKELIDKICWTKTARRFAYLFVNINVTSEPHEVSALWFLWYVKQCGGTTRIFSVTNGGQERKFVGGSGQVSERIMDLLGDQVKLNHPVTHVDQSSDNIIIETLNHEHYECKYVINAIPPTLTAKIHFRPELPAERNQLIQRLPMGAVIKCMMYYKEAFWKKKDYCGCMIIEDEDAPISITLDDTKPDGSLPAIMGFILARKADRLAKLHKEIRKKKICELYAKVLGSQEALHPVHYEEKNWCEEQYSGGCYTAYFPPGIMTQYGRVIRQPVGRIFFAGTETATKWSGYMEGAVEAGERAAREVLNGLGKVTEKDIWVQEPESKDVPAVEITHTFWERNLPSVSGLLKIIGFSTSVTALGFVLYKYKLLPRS
In words: Inhibition of recombinant MAO-A (unknown origin) expressed in baculovirus infected BTI cells assessed as reduction in 4-hydroxyquinoline level using kynuramine as a substrate at 1 uM incubated for 20 mins by discontinuous fluorimetric assay relative to control. Summed up:
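Discontinuous fluorimetric assay with recombinant membrane-bound MAO-A and kynuramine at two-fold KM (KM = 30 μM). Test compound at 1 μM, from a 1 mM DMSO stock. Incubated 20 min at 37 °C, stopped with 2 N NaOH. 4-hydroxyquinoline read at ex 320 nm / em 405 nm. Percent inhibition against no-inhibitor control, mean ± SD of two independent experiments in duplicate.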

Data set [3] concerns the target T3, Cholinesterase (Equus caballus, UniProt P81908). In words: Inhibition of Equine serum BuChE using S-butyrylthiocholine iodide as a substrate and measured for 125 sec by DTNB based Ellman's method.
Data set [4] deals with T4, Amine oxidase [flavin-containing] B (Homo sapiens, UniProt P27338).
T4 sequence (P27338 whole entry): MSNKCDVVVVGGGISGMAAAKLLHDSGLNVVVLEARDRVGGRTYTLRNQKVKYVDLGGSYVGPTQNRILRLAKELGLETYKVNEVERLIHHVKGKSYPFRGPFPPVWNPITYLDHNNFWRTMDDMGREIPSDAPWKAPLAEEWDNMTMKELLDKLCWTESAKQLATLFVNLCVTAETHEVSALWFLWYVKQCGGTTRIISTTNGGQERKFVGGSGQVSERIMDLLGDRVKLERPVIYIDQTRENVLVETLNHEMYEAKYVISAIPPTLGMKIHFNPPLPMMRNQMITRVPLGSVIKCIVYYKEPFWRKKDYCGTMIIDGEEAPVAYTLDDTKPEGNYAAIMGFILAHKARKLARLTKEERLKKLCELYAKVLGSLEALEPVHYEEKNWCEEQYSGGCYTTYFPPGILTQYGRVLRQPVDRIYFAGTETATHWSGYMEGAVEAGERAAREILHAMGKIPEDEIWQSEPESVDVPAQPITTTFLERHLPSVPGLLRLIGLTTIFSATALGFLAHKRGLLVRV
The data set is described as follows: Inhibition of recombinant MAO-B (unknown origin) expressed in baculovirus infected BTI cells assessed as reduction in 4-hydroxyquinoline level using kynuramine as a substrate at 1 uM incubated for 20 mins by discontinuous fluorimetric assay relative to control. The settings on record: read-out: INH.

The target of data set [5] is T3, Cholinesterase. The data set is described as follows: Inhibition of Equine serum BuChE assessed as inhibitory constants for binding the free enzyme using S-butyrylthiocholine iodide as a substrate by Cornish-Bowden plot analysis. Put shortly:
(§1)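 Equine BuChE, Ellman method: 50 μM phosphate buffer pH 8.0, 0.975 mM DTNB, 1.25% DMSO, 25 °C, read at 405 nm over 125 s. Runs used 5 butyrylthiocholine levels (1/4 to 4 × KM) and 3–4 inhibitor levels giving roughly 30–80% inhibition. KM and Vmax came from nonlinear regression. Mode of inhibition and constants came from Cornish-Bowden plots.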

Data set [6] concerns the target T3, Cholinesterase. The data set is described as follows: Inhibition of Equine serum BuChE assessed as inhibitory constants for binding the enzyme-substrate complex using S-butyrylthiocholine iodide as a substrate by Cornish-Bowden plot analysis. Put shortly: as §1
The target in data set [7] is Cholinesterase (Equus caballus) (UniProt P81908). The data set is described as follows: Inhibition of equine serum BuChE at 1.47 mM by STD-NMR spectroscopy. Put shortly:
(§2)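 STD-NMR with 5 μM equine BuChE in D2O; ligand stocks of 8.8 and 4.8 mM. Saturation times for buildup curves 0.25–5 s, total experiment time held at 6.5 s. Water suppression at 4.7 ppm, sweep width 20.03 ppm. Blanks checked for direct ligand saturation.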

The target of data set [8] is T1, Acetylcholinesterase. The data set is described as follows: Inhibition of electric eel AChE using […] as a substrate and measured upto 180 sec by DTNB based Ellman's method.
Data set [9] deals with T4, Amine oxidase [flavin-containing] B. The data set is described as follows: Inhibition of human MAO-B assessed as shielding effect on inhibitor […] at 0.016 mM incubated for 20 min by STD-NMR spectroscopy. To be noted: 16 µM. Put shortly:
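MAO-B incubated with the N-propargyl inhibitor and followed by 1H NMR, with spectra recorded every 5 min. The spectrum of inhibitor alone was compared with the inhibitor–enzyme mixture at 20 min, watching shifts of inhibitor protons, especially the propargyl proton. Ligand-only controls and blanks checked for direct saturation. Water suppression at 4.7 ppm.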

Data set [10] deals with Cholinesterase (Equus caballus) (UniProt P81908). In words: Inhibition of equine serum BuChE at 0.8 mM by STD-NMR spectroscopy. Summed up: as §2
Chain of Cholinesterase (Equus caballus) (P81908 whole entry): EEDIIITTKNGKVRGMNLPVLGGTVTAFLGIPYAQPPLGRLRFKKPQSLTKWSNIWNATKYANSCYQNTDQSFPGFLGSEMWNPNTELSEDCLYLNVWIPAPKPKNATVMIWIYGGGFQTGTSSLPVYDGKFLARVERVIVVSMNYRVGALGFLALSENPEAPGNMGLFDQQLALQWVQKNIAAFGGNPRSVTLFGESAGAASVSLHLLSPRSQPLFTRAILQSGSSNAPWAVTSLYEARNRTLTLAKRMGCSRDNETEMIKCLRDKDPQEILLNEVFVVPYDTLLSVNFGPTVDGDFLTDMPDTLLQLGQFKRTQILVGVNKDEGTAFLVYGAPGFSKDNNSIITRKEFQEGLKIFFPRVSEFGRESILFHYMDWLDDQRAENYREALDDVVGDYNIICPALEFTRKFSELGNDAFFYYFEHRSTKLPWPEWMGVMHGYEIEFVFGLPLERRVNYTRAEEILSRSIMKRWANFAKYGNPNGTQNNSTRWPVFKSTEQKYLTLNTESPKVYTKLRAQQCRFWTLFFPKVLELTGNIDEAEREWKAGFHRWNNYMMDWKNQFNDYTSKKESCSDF

Calls of active or inactive are those of the source. The rule behind the calls is not given here.

T3 sequence (P81908 whole entry): as above
T1 sequence (O42275 whole entry): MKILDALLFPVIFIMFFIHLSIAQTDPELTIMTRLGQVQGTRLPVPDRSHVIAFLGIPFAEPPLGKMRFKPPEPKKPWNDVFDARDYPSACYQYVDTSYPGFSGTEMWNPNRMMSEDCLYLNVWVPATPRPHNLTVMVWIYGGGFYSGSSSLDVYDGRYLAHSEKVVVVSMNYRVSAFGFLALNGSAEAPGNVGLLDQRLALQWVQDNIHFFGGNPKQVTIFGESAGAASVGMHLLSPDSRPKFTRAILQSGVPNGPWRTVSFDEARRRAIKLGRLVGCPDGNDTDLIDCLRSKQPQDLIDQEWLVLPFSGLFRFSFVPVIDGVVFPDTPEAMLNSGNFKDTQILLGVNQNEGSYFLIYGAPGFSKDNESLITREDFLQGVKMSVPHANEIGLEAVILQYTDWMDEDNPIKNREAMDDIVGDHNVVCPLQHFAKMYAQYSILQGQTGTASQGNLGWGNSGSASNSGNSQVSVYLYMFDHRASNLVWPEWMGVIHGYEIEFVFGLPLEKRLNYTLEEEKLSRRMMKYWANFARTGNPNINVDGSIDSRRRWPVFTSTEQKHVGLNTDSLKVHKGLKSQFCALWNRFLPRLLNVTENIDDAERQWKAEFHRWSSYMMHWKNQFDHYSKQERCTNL

Regarding `CC1(C)COc2ccc(F)cc2C1O` (configuration not stated), the half-maximal inhibitory concentration (IC50) against Acetylcholinesterase [1] and against Cholinesterase [3] was above 100 µM throughout. The inhibition at 1 µM in [2] turned out to be 16.5%; in [4], 8.3%.
With `CC1(C)COc2ccc3ccccc3c2C1O` (configuration not stated), the concentration for half-maximal inhibition (IC50) at Acetylcholinesterase [1] is above 100 µM; on Cholinesterase [3] it was 33 µM.
With `CC1(C)COc2c(ccc3cccnc23)C1O` (configuration not stated), the concentration for half-maximal inhibition (IC50) is above 100 µM against Acetylcholinesterase [1] and 5 µM on Cholinesterase [3]. The Ki on Cholinesterase [5] worked out at 7.2 µM; on Cholinesterase [6], 13.7 µM.
Regarding `C#CCNC1c2cc(C)ccc2OCC1(C)C` (configuration not stated), the inhibition at 1 µM is -9.4% in data set [2] and -6.8% in [4].
`COc1cccc2c1C(=O)C(C)(C)CO2`: the figures for the 50% inhibitory concentration (IC50) against Acetylcholinesterase [1] and on Cholinesterase [3] were above 100 µM and 12 µM, respectively. The inhibition at 1 µM in data set [2] turned out to be 12.1%; in data set [4] it was 5.9%.
As for `CC1(C)COc2cc(F)c(F)cc2C1O` (configuration not stated), the 50% inhibitory concentration (IC50) against Acetylcholinesterase [1] is above 100 µM; at Cholinesterase [3], 28 µM.
With `CC1(C)COc2ccccc2C1N` (configuration not stated), the figures for the inhibition at 1 µM in data set [2] and in [4] were -3.8% and 3.7%, respectively. This compound also returned an IC50 on Cholinesterase [3] of 38 µM.
As to `CC1(C)COc2cc(F)c(F)cc2C1=O`, the 50% inhibitory concentration (IC50) against Acetylcholinesterase [1] and at Cholinesterase [3] was above 100 µM each time.
`CC1(C)COc2ccc3ccccc3c2C1=O`: the inhibition result in [7] was “Active”. Besides, the half-inhibitory concentration (IC50) against Acetylcholinesterase [1] was above 100 µM; on Cholinesterase [3], 2.9 µM. Besides, the inhibition at 1 µM in [2] turned out to be 23.2%; in data set [4] it was 5.1%. Further, the Ki is 2 µM at Cholinesterase [5] and 6.7 µM on Cholinesterase [6].
For the compound `C#CCN(Cc1ccccc1)C1c2ccccc2OCC1(C)C` (configuration not stated), the inhibition at 1 µM in data set [2] is -10.6%; in data set [4] it was 2.9%.
With `C#CCNC1c2cccc(OC)c2OCC1(C)C` (configuration not stated), the inhibition at 1 µM in data set [2] amounted to 4.6%; in data set [4] it was 13.8%.
As to `CCOc1cc(C#N)cc2c1OCC(C)(C)C2=O`, the half-maximal inhibitory concentration (IC50) on Acetylcholinesterase [1] and against Cholinesterase [3] was above 100 µM in each case. Further, the values for the inhibition at 1 µM in [2] and in data set [4] were 20.5% and 4.7%, respectively.
Turning to `CC1(C)COc2ncccc2C1=O`, the IC50 on Acetylcholinesterase [1] and on Cholinesterase [3] was above 100 µM in each case.
`Cc1ccc2c(c1)C(N)C(C)(C)CO2` (configuration not stated) returned an IC50 at Cholinesterase [3] of 67 µM. This lies in the double-digit micromolar range.
As for `CC1(C)COc2cc3ccccc3cc2C1N` (configuration not stated), the inhibition at 1 µM in data set [2] is 13.3%; in data set [4], 7.5%. Half-maximal inhibition against Cholinesterase [3] (IC50) was put at 8.9 µM. Moreover, the results for the Ki at Cholinesterase [5] and on Cholinesterase [6] were 18 µM and 11 µM, respectively.
For the compound `O=C1CC(OCCCCCSC(=S)N2CCCCC2)Oc2ccccc21` (configuration not stated), on Acetylcholinesterase [8], the IC50 came to 0.1 µM.
On to `COc1cccc2c1OCC(C)(C)C2=O`, for which the half-maximal inhibitory concentration (IC50) against Acetylcholinesterase [1] and at Cholinesterase [3] was above 100 µM in each case.
On to `C#CCN(C)CCCOc1ccc(Cl)cc1Cl` [CLORGILINE], for which the inhibition at 1 µM in [2] came out at 99.8%.
`CC1(C)COc2cc3ccccc3cc2C1=O`: the results for the IC50 against Acetylcholinesterase [1] and on Cholinesterase [3] were above 100 µM and 3.1 µM, respectively. Moreover, the values for the inhibition at 1 µM in data set [2] and in data set [4] were 16.4% and 27.7%, respectively.
`CC1(C)COc2cc3ccccc3cc2C1O` (configuration not stated): the results for the IC50 at Acetylcholinesterase [1] and on Cholinesterase [3] were above 100 µM and 50 µM, respectively.
For the compound `CC1(C)COc2ccccc2C1O` (configuration not stated), the IC50 on Acetylcholinesterase [1] is above 100 µM; against Cholinesterase [3], 40 µM. The values for the inhibition at 1 µM in data set [2] and in data set [4] were 24.3% and 8%, respectively.
Regarding `C#CCN(Cc1ccccc1)C1c2cccc(OC)c2OCC1(C)C` (configuration not stated), the results for the inhibition at 1 µM in [2] and in [4] were 4.3% and 14.7%, respectively.
For the compound `CC1(C)COc2ccccc2C1=O`, the 50% inhibitory concentration (IC50) is above 100 µM against Acetylcholinesterase [1] and 43 µM on Cholinesterase [3]. The inhibition at 1 µM in [2] came to 9.7%; in data set [4] it was 9.2%.
For `COc1cccc2c1C(O)C(C)(C)CO2` (configuration not stated), in that order: above 100 µM, above 100 µM, 11.5% and 5.3%.
For the compound `CC1(C)COc2cc(F)ccc2C1=O`, the IC50 at Acetylcholinesterase [1] and on Cholinesterase [3] was above 100 µM throughout.
In the case of `CC1(C)COc2ccc(F)cc2C1=O`, the half-inhibitory concentration (IC50) against Acetylcholinesterase [1] is above 100 µM; at Cholinesterase [3], 33 µM.
For `CC1(C)COc2c(OC(F)(F)F)cccc2C1=O`, the IC50 against Acetylcholinesterase [1] was above 100 µM; against Cholinesterase [3], 4.3 µM.
Regarding `CC1(C)COc2ccc3ccccc3c2C1N` (configuration not stated), the inhibition at 1 µM in data set [2] was found to be 12.5%; in data set [4], 2.7%. Besides, 52 µM corresponded to half-maximal inhibition on Cholinesterase [3] (IC50).
On to `CC1(C)COc2ccc(C#N)cc2C1O` (configuration not stated), for which the IC50 on Acetylcholinesterase [1] was above 100 µM; against Cholinesterase [3], 18 µM.
With `CC1(C)COc2cc(F)ccc2C1O` (configuration not stated), the IC50 against Acetylcholinesterase [1] was above 100 µM; against Cholinesterase [3] it was 18 µM.
`Cc1ccc2c(c1)C(O)C(C)(C)CO2` (configuration not stated): the IC50 against Acetylcholinesterase [1] and against Cholinesterase [3] was above 100 µM each time.
As to `C[C@H](NCc1ccc(OCc2cccc(F)c2)cc1)C(N)=O` [SAFINAMIDE], in data set [2], the inhibition at 1 µM worked out at 1.8%.
`CCOc1cc(C#N)cc2c1OCC(C)(C)C2O` (configuration not stated): the values for the IC50 at Acetylcholinesterase [1] and against Cholinesterase [3] were above 100 µM and 7.3 µM, respectively.
In the case of `NC1CCOc2ccccc21` (configuration not stated), the values for the inhibition at 1 µM in data set [2] and in [4] were -0.7% and 4.8%, respectively.
For `C#CCNC1c2ccccc2OCC1(C)C` (configuration not stated), the “inhibition (INH)” value in [9] is on record as “Active”. Also, the inhibition at 1 µM in data set [4] was 11.6%.
With `COc1cccc2c1OCC(C)(C)C2N` (configuration not stated), the inhibition at 1 µM in data set [2] was -0.7%; in data set [4], 4.3%. For the same compound, on Cholinesterase [3], it took 7.6 µM to reach half-maximal inhibition (IC50). Besides, the values for the inhibitory constant (Ki) at Cholinesterase [5] and on Cholinesterase [6] were 9 µM and 19.1 µM, respectively. The inhibition entry in data set [10] was “Active”.
In the case of `CC1(C)COc2c(ccc3cccnc23)C1=O`, the IC50 at Acetylcholinesterase [1] was above 100 µM; against Cholinesterase [3], 6.4 µM. Further, the inhibition at 1 µM in data set [2] worked out at 14.8%; in data set [4] it was 4.8%.
